# Experimental data taken from ChEMBL document CHEMBL4308833, “A Thieno[2,3- d]pyrimidine Scaffold Is a Novel Negative Allosteric Modulator of the Dopamine D2 Receptor” (J Med Chem, 2018).
# Active and inactive are the calls of the source. The rule behind the calls is not given here.
# Experiments:
# [1] = biological target: D(2) dopamine receptor (Homo sapiens) (UniProt P14416); experiment: Displacement of [3H]Raclopride from recombinant human D2L receptor expressed in Flp-In CHO cell membranes after 2 to 3 hrs by microbeta counting method
# Sequence of D(2) dopamine receptor (Homo sapiens) (P14416 whole entry): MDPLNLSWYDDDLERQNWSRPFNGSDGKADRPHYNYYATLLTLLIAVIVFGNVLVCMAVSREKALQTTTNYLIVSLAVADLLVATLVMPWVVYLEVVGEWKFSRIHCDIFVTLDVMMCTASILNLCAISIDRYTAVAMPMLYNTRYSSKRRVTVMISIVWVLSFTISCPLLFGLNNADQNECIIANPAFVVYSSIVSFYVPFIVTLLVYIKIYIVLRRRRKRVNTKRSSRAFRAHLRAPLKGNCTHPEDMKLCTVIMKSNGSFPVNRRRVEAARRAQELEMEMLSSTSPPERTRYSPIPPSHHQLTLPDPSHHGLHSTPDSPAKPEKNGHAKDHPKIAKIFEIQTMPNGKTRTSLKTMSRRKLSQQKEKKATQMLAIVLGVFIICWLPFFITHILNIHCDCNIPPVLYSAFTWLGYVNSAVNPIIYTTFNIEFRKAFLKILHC
# Summary of the method: (§1)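 hD2LR FlpIn CHO membrane homogenate (15 µg protein) was co-incubated with 0.5 nM [3H]raclopride and test compound at 10^-3 to 10^-7 M (half-log dilutions from DMSO stock, in duplicate). Incubation was 2-3 h at 25 °C in HEPES buffer, pH 7.4. Nonspecific binding was defined with 10 µM haloperidol. Filtration was followed by scintillation counting. KB and cooperativity α were obtained from an allosteric ternary complex model.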
# [2] = biological target: D(2) dopamine receptor (Homo sapiens) (UniProt P14416); experiment: (§2) Negative allosteric modulation of recombinant human D2L receptor expressed in Flp-In CHO cells assessed as inhibition of dopamine-induced reduction in forskolin stimulated cAMP accumulation by measuring co-operativity factor preincubated for 30 mins followed by forskolin stimulation and measured after 30 mins by BRET assay; assay type: functional, cell-based
# [3] = biological target: D(2) dopamine receptor (Homo sapiens) (UniProt P14416); experiment: as §2, with “modulation of dopamine efficacy” for “co-operativity factor”; assay type: functional, cell-based
# [4] = biological target: D(2) dopamine receptor (Homo sapiens) (UniProt P14416); experiment: Negative allosteric modulation of recombinant human D2L receptor expressed in Flp-In CHO cells assessed as inhibition of dopamine-induced reduction in forskolin stimulated cAMP accumulation preincubated for 30 mins followed by forskolin stimulation and measured after 30 mins by BRET assay; assay type: functional, cell-based
# [5] = biological target: D(3) dopamine receptor (Homo sapiens) (UniProt P35462); experiment: Displacement of [3H]Raclopride from recombinant D3 receptor (unknown origin) expressed in Flp-In CHO cell membranes after 2 to 3 hrs by microbeta counting method
# Sequence of D(3) dopamine receptor (Homo sapiens) (P35462 whole entry): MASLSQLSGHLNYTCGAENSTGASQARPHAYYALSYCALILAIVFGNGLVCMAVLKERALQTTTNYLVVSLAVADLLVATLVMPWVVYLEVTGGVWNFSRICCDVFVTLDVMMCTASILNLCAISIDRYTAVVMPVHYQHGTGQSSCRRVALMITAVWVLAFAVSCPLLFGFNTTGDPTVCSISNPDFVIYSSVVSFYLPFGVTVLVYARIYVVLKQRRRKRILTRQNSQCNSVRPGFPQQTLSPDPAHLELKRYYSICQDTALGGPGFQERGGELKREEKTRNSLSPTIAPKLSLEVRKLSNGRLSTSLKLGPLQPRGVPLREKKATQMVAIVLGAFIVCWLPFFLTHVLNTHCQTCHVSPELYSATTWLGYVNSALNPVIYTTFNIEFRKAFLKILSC
# Summary of the method: (§3)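 In FlpIn CHO membranes expressing hD3R, compound was tested for displacement of [3H]raclopride in equilibrium binding. Competition curves were fitted with an allosteric ternary complex model to give KB and the net cooperativity factor with [3H]raclopride. Data are at least three independent experiments in duplicate.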
# [6] = species: Homo sapiens; experiment: Selectivity ratio of Kb for recombinant D3 receptor (unknown origin) expressed in Flp-In CHO cell membranes to Kb for recombinant human D2L receptor expressed in Flp-In CHO cell membranes; assay type: cell-based
# [7] = biological target: D(2) dopamine receptor (Homo sapiens) (UniProt P14416); experiment: as §2, with “factor up to 100 uM” for “factor”; assay type: functional, cell-based
# [8] = biological target: D(3) dopamine receptor (Homo sapiens) (UniProt P35462); experiment: Displacement of [3H]Raclopride from recombinant D3 receptor (unknown origin) expressed in Flp-In CHO cell membranes assessed as co-operativity factor after 2 to 3 hrs by microbeta counting method; summary of the method: as §3
# [9] = biological target: D(2) dopamine receptor (Homo sapiens) (UniProt P14416); experiment: Displacement of [3H]Raclopride from recombinant human D2L receptor expressed in Flp-In CHO cell membranes assessed as co-operativity factor after 2 to 3 hrs by microbeta counting method; summary of the method: as §1
Compound,Kb [1] [µM],pKb [1],Activity [2],log(activity) [2],log(activity) [3],Kb [4] [µM],pKb [4],Activity [3],Kb [5] [µM],pKb [5],Selectivity ratio [6],inhibition [7],Activity [8],log(activity) [8],Activity [9],log(activity) [9]
FC(F)(F)c1cccc(Nc2nc(CCN3CCOCC3)nc3sc4c(c23)CCCC4)c1,70,4.16,0.23,-0.63,0,0.981,6.01,–,–,–,–,–,–,–,–,–
FC(F)(F)c1cccc(Nc2nc(CCCN3CCOCC3)nc3sc4c(c23)CCCC4)c1,13,4.89,0.21,-0.68,-0.4,1.63,5.79,0.4,–,–,–,–,–,–,–,–
CCN(CC)c1nc(CCCCN2CCOCC2)nc2sc3c(c12)CCCC3,16,4.79,–,–,1.07,1.77,5.8,–,10,4.99,1.6,–,–,–,–,–
CCN(CC)c1nc(CN2CCOCC2)nc2sccc12,1.3,5.89,0.08,-1.1,-0.62,3.13,5.5,0.24,11,4.95,0.1,–,–,–,–,–
c1ccc(Nc2nc(CN3CCOCC3)nc3sc4c(c23)CCCC4)cc1,99,4,–,0,-0.95,7.46,5.13,0.11,–,–,–,–,–,–,–,–
Cc1sc2nc(CN3CCOCC3)nc(Nc3cccc(C(F)(F)F)c3)c2c1C,–,3.59,–,–,–,–,–,–,–,–,–,inactive,–,–,–,–
FC(F)(F)c1cccc(Nc2ncnc3sc4c(c23)CCCC4)c1,31,4.51,–,0,-1.02,25.4,4.6,0.1,0.2,6.65,140,–,0.06,-0.39,0.39,-0.41
FC(F)(F)c1cccc(Nc2nc(CN3CCOCC3)nc3sc4c(c23)CCCCC4)c1,37,4.43,–,–,–,–,–,–,–,–,–,inactive,–,–,–,–
O=c1[nH]cnc2sc3c(c12)CCCC3,–,–,–,–,–,–,–,–,–,–,–,inactive,–,–,–,–
FC(F)(F)c1cccc(Nc2nc(CN3CCOCC3)nc3scc(-c4ccccc4)c23)c1,48.6,4.31,–,–,–,–,–,–,–,–,–,inactive,–,–,0.13,-0.88
CCN(CC)c1nc(CCCCN2CCOCC2)nc2sccc12,3,5.51,0.05,-1.34,-0.82,1.3,5.89,0.15,0.9,6.06,3.5,–,–,–,–,–
CNc1nc(CN2CCOCC2)nc2sc3c(c12)CCCC3,53,4.28,–,–,–,–,–,–,–,–,–,inactive,–,–,–,–
FC(F)(F)c1cccc(Nc2ncnc3sccc23)c1,63,4.2,0.37,-0.43,0,0.8,6.13,–,–,–,–,–,–,–,–,–
CN(C)c1nc(CN2CCOCC2)nc2sc(Cc3ccccc3)cc12,30,4.51,0.68,-0.17,-0.84,4.9,5.31,0.15,–,–,–,–,–,–,–,–
FC(F)(F)c1cccc(Nc2nc(CN3CCOCC3)nc3sc4c(c23)CCCCCC4)c1,–,3.98,–,–,–,–,–,–,–,–,–,inactive,–,–,–,–
FC(F)(F)c1cccc(Oc2nc(CN3CCOCC3)nc3sc4c(c23)CCCC4)c1,22,4.66,–,–,–,–,–,–,–,–,–,inactive,–,–,–,–

Compound,Kb [1] [µM],pKb [1],Activity [2],log(activity) [2],log(activity) [3],Kb [4] [µM],pKb [4],Activity [3],Kb [5] [µM],pKb [5],Selectivity ratio [6],inhibition [7],Activity [8],log(activity) [8],Activity [9],log(activity) [9]
FC(F)(F)c1cccc(Nc2nc(CCCCN3CCOCC3)nc3sccc23)c1,19,4.71,0.13,-0.88,-1.21,1.4,5.85,0.06,–,–,–,–,–,–,–,–
CCN(CC)c1ncnc2sc3c(c12)CCCC3,17,4.76,–,0,-3,1.92,5.72,–,–,–,–,–,–,–,–,–
FC(F)(F)c1cccc(Nc2nc(CN3CCOCC3)nc3sc(Cc4ccccc4)cc23)c1,50,4.3,–,–,–,–,–,–,–,–,–,inactive,–,–,–,–
FC(F)(F)c1cccc(Nc2nc(CCCCN3CCOCC3)nc3sc4c(c23)CCCC4)c1,3.31,5.48,0.19,-0.72,-1.5,0.611,6.21,0.03,–,3.97,0.03,–,0.2,-0.69,0.09,-1.03
COc1cccc(Nc2nc(CN3CCOCC3)nc3sc4c(c23)CCCC4)c1,48,4.32,0.19,-0.73,-0.53,8.02,5.1,0.29,–,–,–,–,–,–,–,–
FC(F)(F)c1cccc(Nc2nc(CN3CCOCC3)nc3sccc23)c1,–,3.91,–,–,–,–,–,–,–,–,–,inactive,–,–,–,–
FC(F)(F)c1cccc(Nc2nc(CN3CCCCC3)nc3sc4c(c23)CCCC4)c1,39,4.41,0.34,-0.46,-0.22,6.98,5.16,0.6,–,–,–,–,–,–,–,–
FC(F)(F)c1cccc(Nc2nc(CN3CCOCC3)nc3scc(C4CCCCC4)c23)c1,38,4.42,–,–,–,–,–,–,–,–,–,inactive,–,–,–,–
FC(F)(F)c1cccc(Nc2nc(CN3CCOCC3)nc3sc4c(c23)CCC4)c1,59,4.23,0.13,-0.9,0,11.4,4.95,–,–,–,–,–,–,–,–,–
FC(F)(F)c1cccc(Nc2nc(CN3CCOCC3)nc3sc(C4CCCCC4)cc23)c1,45.8,4.34,0.13,-0.9,0,5.37,5.27,–,–,–,–,–,–,–,–,–
CCN(CC)c1ncnc2sccc12,23,4.65,–,0,-0.89,4.6,5.31,0.13,–,–,–,–,–,–,0.1,-1.01
Fc1cccc(Nc2nc(CN3CCOCC3)nc3sc4c(c23)CCCC4)c1,–,–,–,0,-0.4,8.39,5.08,0.4,–,–,–,–,–,–,–,–
Oc1cccc(Nc2nc(CN3CCOCC3)nc3sc4c(c23)CCCC4)c1,35,4.45,0.06,-1.22,-3,2.81,5.55,–,–,–,–,–,–,–,–,–
CCN(CC)c1nc(CC2CCOCC2)nc2sc3c(c12)CCCC3,35,4.45,–,–,–,–,–,–,–,–,–,inactive,–,–,–,–
FC(F)(F)c1cccc(Nc2nc(CN3CCOCC3)nc3sc(-c4ccccc4)cc23)c1,45,4.35,–,–,–,–,–,–,–,–,–,inactive,–,–,–,–
